SMILES strings stand for the structures.

In data set [1] the test system is Influenza A virus H3N2. Kind of data set: Antiviral activity against Influenza A virus H3N2 A/Hong Kong/68 infected in MDCK cells assessed as inhibition of virus-induced cytopathic effect after 48 hrs. It counts as functional, organism-based. The essentials:
(§1)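 Run on 2-day-old confluent MDCK monolayers. Test concentrations reached a maximum of 100 μM for pure compounds and 100 μg/mL for extracts or fractions. Virus input gave complete CPE at 48 h post-infection, when inhibition was scored. Each concentration was tested twice. IC50 (50% inhibition of virus-induced CPE) is the mean of at least three experiments.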
Background: Damage to the host cells serves as the signal in cytopathic effect assays.

In data set [2] the test system is Influenza A virus. In words: Antiviral activity against Influenza A virus H1N1 A/Jena/8178/09 infected in MDCK cells assessed as inhibition of virus-induced cytopathic effect after 48 hrs. It counts as functional, organism-based. In short, it runs like this:
as §1

Data set [3] can be described thus: Selectivity index, ratio of CC50 for MDCK cells to IC50 for Influenza A virus H1N1 A/Jena/8178/09 infected in MDCK cells. It counts as toxicity, cell-based. The settings on record: dog, read-out: Ratio CC50/IC50. The essentials: (§2)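 SI was calculated as CC50/IC50. CC50 was measured on 2-day-old confluent MDCK monolayers 72 h after sample addition, at a maximum of 100 μM for compounds or 100 μg/mL for extracts or fractions, with each concentration tested twice. IC50 came from the 48 h CPE inhibition assay. Both are means of at least three experiments.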

Data set [4] can be described thus: Selectivity index, ratio of CC50 for MDCK cells to IC50 for Influenza A virus H3N2 A/Hong Kong/68 infected in MDCK cells. It counts as toxicity, cell-based. The settings on record: dog, read-out: Ratio CC50/IC50. The essentials:
as §2

Consider `C=C(C)[C@@H]1CC[C@]2(C(=O)O)CC[C@]3(C)[C@H](CC[C@@H]4[C@@]5(C)C[C@@H](O)[C@H](O[C@@H]6O[C@H](CO)[C@@H](O)[C@H](O)[C@H]6O[C@@H]6OC[C@@H](O)[C@H](O)[C@H]6O)C(C)(C)[C@@H]5CC[C@]43C)[C@@H]12`, for which the IC50 entry in data set [1] was “Not Active”.
`C[C@H]1O[C@@H](O[C@H]2[C@H](O)[C@@H](O[C@@H]3OC[C@@H](O)[C@H](O)[C@H]3O)[C@H](O[C@H]3[C@H](O)C[C@]4(C)[C@H]5CC=C6[C@@H]7CC(C)(C)CC[C@]7(C(=O)O)CC[C@@]6(C)[C@]5(C)CC[C@H]4C3(C)C)O[C@@H]2CO)[C@@H](O)[C@@H](O)[C@@H]1O`: the IC50 result in data set [2] is on record as “Not Active”.
As to `CC1(C)C[C@H]2C3=CC[C@@H]4[C@@]5(C)CC[C@H](O)C(C)(C)[C@@H]5CC[C@@]4(C)[C@]3(C)CC[C@@]2(C(=O)O)C[C@H]1OC(=O)/C=C/c1ccccc1`, the selectivity ratio was > 15 in data set [3] and > 11 in data set [4].
As for `C=C(C)[C@@H]1CC[C@]2(C(=O)O)CC[C@]3(CO)[C@H](CC[C@@H]4[C@@]5(C)C[C@@H](O)[C@H](O[C@@H]6O[C@H](CO)[C@@H](O)[C@H](O)[C@H]6O[C@@H]6O[C@H](CO)[C@@H](O)[C@H](O)[C@H]6O)C(C)(C)[C@@H]5CC[C@]43C)[C@@H]12`, the IC50 result in data set [1] is “Not Active”.
Regarding `C=C(C)[C@@H]1CC[C@]2(C(=O)O)CC[C@]3(CO)[C@H](CC[C@@H]4[C@@]5(C)C[C@@H](O)[C@H](O)C(C)(C)[C@@H]5CC[C@]43C)[C@@H]12`, in data set [1], the IC50 entry is on record as “Not Active”.
As for `C=C(C)[C@@H]1CC[C@]2(C(=O)O)CC[C@]3(CO)[C@H](CC[C@@H]4[C@@]5(C)C[C@@H](O)[C@H](O[C@@H]6O[C@H](CO)[C@@H](O)[C@H](O)[C@H]6O[C@@H]6OC[C@@H](O)[C@H](O)[C@H]6O)C(C)(C)[C@@H]5CC[C@]43C)[C@@H]12`, the IC50 entry in data set [2] and in data set [1] was “Not Active” each time.
As for `CC1(C)C[C@H]2C3=CC[C@@H]4[C@@]5(C)C[C@@H](O)[C@H](O)C(C)(C)[C@@H]5CC[C@@]4(C)[C@]3(C)CC[C@@]2(C(=O)O)C[C@H]1OC(=O)/C=C/c1ccccc1`, the results for the selectivity ratio in data set [3] and in data set [4] were > 14 and > 9, respectively.
With `C=C(C)[C@@H]1CC[C@]2(C(=O)O)CC[C@]3(C)[C@H](CC[C@@H]4[C@@]5(C)C[C@@H](O)[C@H](O)C(C)(C)[C@@H]5CC[C@]43C)[C@@H]12` [ALPHITOLIC ACID], the IC50 result in data set [2] and in data set [1] was “Not Active” in each case.
For `CC1(C)CC[C@]2(C(=O)O)CC[C@]3(C)C(=CC[C@@H]4[C@@]5(C)C[C@@H](O)[C@H](O)C(C)(C)[C@@H]5CC[C@]43C)[C@@H]2C1` [MASLINIC ACID], the IC50 entry in data set [2] and in data set [1] was “Not Active” throughout.
